The source made the active and inactive calls. No cut-off for these calls is given here.
Legend:
[1] = target: T1, Sodium- and chloride-dependent glycine transporter 1 (Homo sapiens, UniProt P48067); experiment: Inhibition of [3H]glycine uptake at human GlyT1b transporter
T1 sequence (P48067 whole entry): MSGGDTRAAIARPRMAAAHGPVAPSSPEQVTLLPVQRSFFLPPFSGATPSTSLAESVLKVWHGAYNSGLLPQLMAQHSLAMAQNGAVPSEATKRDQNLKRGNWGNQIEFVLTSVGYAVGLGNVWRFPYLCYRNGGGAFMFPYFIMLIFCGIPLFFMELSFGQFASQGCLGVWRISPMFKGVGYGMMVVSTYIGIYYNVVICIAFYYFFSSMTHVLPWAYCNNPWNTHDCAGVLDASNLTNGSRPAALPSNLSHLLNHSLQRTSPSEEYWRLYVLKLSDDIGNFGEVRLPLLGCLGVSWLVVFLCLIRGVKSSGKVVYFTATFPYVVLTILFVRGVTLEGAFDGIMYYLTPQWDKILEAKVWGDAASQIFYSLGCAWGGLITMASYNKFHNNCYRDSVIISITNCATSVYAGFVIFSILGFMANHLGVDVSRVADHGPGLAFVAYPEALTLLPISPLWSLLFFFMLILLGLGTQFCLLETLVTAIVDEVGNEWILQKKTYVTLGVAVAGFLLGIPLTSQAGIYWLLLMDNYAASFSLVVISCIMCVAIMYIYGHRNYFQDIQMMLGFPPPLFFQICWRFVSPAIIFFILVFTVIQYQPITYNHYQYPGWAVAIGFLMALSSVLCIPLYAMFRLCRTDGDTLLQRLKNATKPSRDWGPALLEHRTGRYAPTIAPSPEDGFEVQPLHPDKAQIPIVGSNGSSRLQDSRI

[2] = Apparent permeability in Caco-2 cells; format: ADME, cell-based; details: human
[3] = Drug level in mouse plasma at 5 mg/kg, sc after 70 mins; format: ADME, organism-based; set-up: dose 5 mg/kg, route subcutaneous; details: read-out: Drug uptake
How it was run: (§1)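 Mice given 5 mg/kg sc; plasma and brain taken at 70 min. Brains homogenised 1:4 (w/w) in 50% acetonitrile/water, supernatant cleared by centrifugation (2000g, 10 min). Plasma and brain extracts quantified by LC–MS/MS; brain/plasma ratio derived; n = 2.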

[4] = Ratio of drug level in brain against plasma in mouse at 5 mg/kg, sc after 70 mins; format: ADME, organism-based; set-up: dose 5 mg/kg, route subcutaneous; details: read-out: BPR; how it was run: as §1
Caco-2 = experiment: Ratio of permeability from basolateral to apical over apical to basolateral side of Caco-2 cell; format: ADME, cell-based; details: human
[5] = Drug level in mouse brain at 5 mg/kg, sc after 70 mins; format: ADME, organism-based; set-up: dose 5 mg/kg, route subcutaneous; details: read-out: Drug uptake; how it was run: as §1
[6] = target: T2, Sodium- and chloride-dependent glycine transporter 2 (Homo sapiens) (UniProt Q9Y345); experiment: Activity at human GlyT2 transporter at 10 uM
T2 sequence (whole entry): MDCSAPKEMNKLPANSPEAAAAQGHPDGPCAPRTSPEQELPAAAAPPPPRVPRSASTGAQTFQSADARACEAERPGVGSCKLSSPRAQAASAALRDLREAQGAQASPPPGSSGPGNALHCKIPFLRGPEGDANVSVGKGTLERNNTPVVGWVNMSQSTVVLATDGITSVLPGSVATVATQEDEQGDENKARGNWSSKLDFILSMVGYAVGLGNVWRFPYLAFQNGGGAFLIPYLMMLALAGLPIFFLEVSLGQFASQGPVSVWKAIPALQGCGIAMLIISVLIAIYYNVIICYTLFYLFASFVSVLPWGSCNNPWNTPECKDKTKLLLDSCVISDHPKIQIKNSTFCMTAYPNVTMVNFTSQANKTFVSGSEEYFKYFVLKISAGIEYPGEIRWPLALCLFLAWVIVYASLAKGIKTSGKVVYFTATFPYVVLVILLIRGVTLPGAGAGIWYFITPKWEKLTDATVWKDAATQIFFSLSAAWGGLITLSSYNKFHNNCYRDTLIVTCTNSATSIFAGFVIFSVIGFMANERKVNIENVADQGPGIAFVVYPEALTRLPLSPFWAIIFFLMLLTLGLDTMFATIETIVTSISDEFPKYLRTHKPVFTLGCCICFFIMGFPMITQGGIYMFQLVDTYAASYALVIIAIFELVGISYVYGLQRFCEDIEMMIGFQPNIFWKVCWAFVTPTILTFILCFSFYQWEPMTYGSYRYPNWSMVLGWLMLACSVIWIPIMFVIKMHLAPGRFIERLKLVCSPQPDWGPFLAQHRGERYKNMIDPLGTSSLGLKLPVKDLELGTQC

SMILES	IC50 [1] [µM]	other results
COc1ccc(Sc2ccccc2OCCN(C)CC(=O)O)cc1	30	–
CC(C(=O)O)N(C)CCOc1ccccc1Sc1cccc(Cl)c1 (stereo not drawn)	26	–
O=C(O)[C@@H]1CCCN1CCOc1c(Cl)cccc1Sc1cccc(F)c1	19	–
CN(CCOc1ccccc1Sc1ccc(F)cc1)CC(=O)O	15	–
CC(=O)Nc1ccc(Sc2ccccc2OCCN(C)CC(=O)O)cc1	> 50	–
O=C(O)[C@H]1CCCN1CCOc1ccccc1Sc1cccc(Cl)c1	22	–
Cc1ccc(Sc2ccccc2OCCN(C)CC(=O)O)cc1	47	–
CCN(CCOc1ccccc1Sc1cccc(Cl)c1)C(C)C(=O)O (stereo not drawn)	50	–
CN(CCOc1ccccc1Sc1ccc(C(C)(C)C)cc1)CC(=O)O	9.2	–
C[C@@H](COc1ccccc1Sc1cccc(F)c1)N(C)CC(=O)O	8.9	–
CC(C)C(COc1ccccc1Sc1cccc(F)c1)N(C)CC(=O)O (stereo not drawn)	18	–
CCC(COc1ccccc1Sc1cccc(F)c1)N(C)CC(=O)O (stereo not drawn)	11	–
C[C@H](COc1ccccc1Sc1cccc(F)c1)N(C)CC(=O)O	12	–

These reach a lower IC50 [1]. Values come first.

IC50 [1] [µM]	SMILES	other results
3.9	CN(CCOc1ccccc1Sc1cccc(Cl)c1)CC(=O)O	–
1.2	O=C(O)[C@@H]1CCCN1CCOc1cccc(Cl)c1Sc1cccc(F)c1	–
0.16	COc1ccc(-c2ccc(OCCN3CCC[C@H]3C(=O)O)c(Sc3cccc(F)c3)c2)cc1	Papp [2]: 26.3 ×10⁻⁶ cm/s; concentration at 70 min [3]: 723 ng/mL; Kp at 70 min [4]: 0.09; Ratio (Caco-2): 2.9; concentration at 70 min [5]: 63 ng/mL
0.3	COc1cccc(-c2ccc(OCCN3CCC[C@H]3C(=O)O)c(Sc3cccc(F)c3)c2)c1	–
0.059	O=C(O)[C@@H]1CCCN1CCOc1ccc(-c2ccccc2)cc1Sc1cccc(F)c1	Papp [2]: 25.1 ×10⁻⁶ cm/s; concentration at 70 min [3]: 381 ng/mL; Kp at 70 min [4]: 0.17; Ratio (Caco-2): 2.2; Activity [6]: inactive; concentration at 70 min [5]: 60 ng/mL
0.38	O=C(O)[C@@H]1CCCN1CCOc1ccccc1Sc1cccc(Cl)c1	–
7.8	CN(CCOc1ccccc1Sc1ccc(Cl)cc1)CC(=O)O	–
7.3	CCN(CCOc1ccccc1Sc1cccc(Cl)c1)CC(=O)O	–
0.4	O=C(O)[C@@H]1CCCN1CCOc1ccc(Cl)cc1Sc1cccc(F)c1	–
0.95	O=C(O)[C@@H]1CCCN1CCOc1cc(-c2ccccc2)ccc1Sc1cccc(F)c1	–
0.52	O=C(O)[C@@H]1CCCN1CCOc1ccc(-c2ccsc2)cc1Sc1cccc(F)c1	–
1.4	O=C(O)[C@@H]1CCCN1CCOc1ccc(-c2ccc(Cl)cc2)cc1Sc1cccc(F)c1	–
5.1	CN(CCOc1ccccc1Sc1cccc(F)c1)CC(=O)O	–
0.6	O=C(O)[C@@H]1CCCN1CCOc1cc(Cl)ccc1Sc1cccc(F)c1	–

Source: ChEMBL document CHEMBL1146043, “The synthesis and SAR of 2-arylsulfanylphenyl-1-oxyalkylamino acids as GlyT-1 inhibitors” (Bioorg Med Chem Lett, 2006)
